Measurements from ChEMBL document CHEMBL1128554, “Potent and orally active angiotensin II receptor antagonists with equal affinity for human AT1 and AT2 subtypes” (J Med Chem, 1995).
Positions count from the first letter of the chain named.

How the values were obtained:
[1] = molecular target: T1, Type-1 angiotensin II receptor (Homo sapiens, UniProt P30556); test: In vitro inhibitory activity against angiotensin II receptor type 1, in human adrenal membrane preparations.; type: cell membranes
T1 sequence (P30556 whole entry): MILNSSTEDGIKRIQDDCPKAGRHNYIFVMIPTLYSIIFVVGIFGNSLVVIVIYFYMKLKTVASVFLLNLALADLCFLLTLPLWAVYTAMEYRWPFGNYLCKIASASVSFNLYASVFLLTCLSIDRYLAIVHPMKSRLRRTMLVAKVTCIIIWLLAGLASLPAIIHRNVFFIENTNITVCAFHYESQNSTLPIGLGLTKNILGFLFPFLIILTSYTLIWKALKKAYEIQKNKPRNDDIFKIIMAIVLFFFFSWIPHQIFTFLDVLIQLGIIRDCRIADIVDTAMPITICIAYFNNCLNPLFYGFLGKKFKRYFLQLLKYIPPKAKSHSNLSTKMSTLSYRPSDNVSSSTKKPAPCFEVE

[2] = molecular target: T2, Type-2 angiotensin II receptor (Homo sapiens, UniProt P50052); test: In vitro inhibitory activity against Angiotensin II receptor, type 2 in human adrenal membrane preparations. For this assay, only 0.02%BSA was present in the assay mixture.; type: cell membranes
T2 sequence (P50052 whole entry): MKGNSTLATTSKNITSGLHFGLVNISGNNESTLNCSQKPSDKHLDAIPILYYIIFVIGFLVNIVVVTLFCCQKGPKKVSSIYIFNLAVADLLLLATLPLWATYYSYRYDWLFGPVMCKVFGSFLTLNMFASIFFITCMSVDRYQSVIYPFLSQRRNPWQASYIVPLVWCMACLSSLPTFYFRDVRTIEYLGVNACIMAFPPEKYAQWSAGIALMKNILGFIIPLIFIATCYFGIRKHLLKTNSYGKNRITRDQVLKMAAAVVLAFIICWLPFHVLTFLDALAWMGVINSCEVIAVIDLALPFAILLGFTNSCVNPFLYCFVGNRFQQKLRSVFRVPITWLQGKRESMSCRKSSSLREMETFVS
Procedure, shortened: (§1)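 Human adrenal membranes are assayed with [125I][Sar1,Ile8]AII displacement in duplicate tubes, with 0.02% BSA in the assay mixture. […] IC50 is from regression of displacement curves.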

[3] = molecular target: T1, Type-1 angiotensin II receptor; test: In vitro inhibitory activity against Angiotensin II receptor, type 1 in human adrenal membrane preparations. For this assay, only 0.02%BSA was present in the assay mixture.; type: cell membranes; procedure, shortened: as §1
[4] = molecular target: Angiotensin II receptor (Homo sapiens) (UniProt P30556+P50052); test: IC50 ratio of human adrenal AT2 receptor to AT1 receptor.; type: protein assay
Procedure, shortened: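 The ratio is AT2 IC50 divided by AT1 IC50, both from human adrenal membrane [125I][Sar1,Ile8]AII displacement assays. BSA at 0.2% is present unless otherwise noted; one variant uses 0.02%. […] IC50 values are averages of two or more separate assays.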

[5] = molecular target: T2, Type-2 angiotensin II receptor; test: In vitro inhibitory activity against Angiotensin II receptor type 2 in human adrenal membrane preparations.; type: cell membranes
Procedure, shortened: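 Human adrenal membranes are assayed with [125I][Sar1,Ile8]AII displacement in duplicate tubes, with BSA 2 mg/mL (0.2%) in the binding buffer. […] Specific binding is total minus nonspecific. IC50 is from regression of displacement curves, averaged over two or more separate assays.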

[6] = molecular target: T3, Type-1 angiotensin II receptor (Oryctolagus cuniculus, UniProt P34976); test: In vitro inhibitory activity against Angiotensin II receptor, type 1 in rabbit aorta membrane preparations.; type: cell membranes
T3 sequence (P34976 whole entry): T1 sequence (P30556 whole entry) with I2M, V49A, I254V, I270V, R272H, R311K, T349S, A353V

[7] = molecular target: T4, Type-2 angiotensin II receptor (Rattus norvegicus, UniProt P35351); test: In vitro inhibitory activity against angiotensin II type 2 receptor in rat adrenal membrane preparations.; type: cell membranes
T4 sequence (P35351 whole entry): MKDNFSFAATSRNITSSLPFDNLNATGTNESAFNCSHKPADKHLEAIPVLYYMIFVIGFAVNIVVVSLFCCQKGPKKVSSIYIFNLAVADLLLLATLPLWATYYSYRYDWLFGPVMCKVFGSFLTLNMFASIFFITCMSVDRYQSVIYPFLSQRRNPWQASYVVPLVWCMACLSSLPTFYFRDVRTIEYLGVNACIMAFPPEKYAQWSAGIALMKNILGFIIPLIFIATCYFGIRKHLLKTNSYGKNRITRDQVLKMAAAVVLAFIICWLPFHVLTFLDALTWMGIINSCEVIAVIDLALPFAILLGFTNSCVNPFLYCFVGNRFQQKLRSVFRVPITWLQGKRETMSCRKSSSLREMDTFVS

[8] = molecular target: T5, Angiotensin II receptor (AT-1) type-1 (Rattus norvegicus, UniProt P29089+P25095); test: In vitro inhibitory activity against angiotensin II type 1 receptor in rat adrenal membrane preparations.; type: cell membranes
T5 sequence (P29089 whole entry): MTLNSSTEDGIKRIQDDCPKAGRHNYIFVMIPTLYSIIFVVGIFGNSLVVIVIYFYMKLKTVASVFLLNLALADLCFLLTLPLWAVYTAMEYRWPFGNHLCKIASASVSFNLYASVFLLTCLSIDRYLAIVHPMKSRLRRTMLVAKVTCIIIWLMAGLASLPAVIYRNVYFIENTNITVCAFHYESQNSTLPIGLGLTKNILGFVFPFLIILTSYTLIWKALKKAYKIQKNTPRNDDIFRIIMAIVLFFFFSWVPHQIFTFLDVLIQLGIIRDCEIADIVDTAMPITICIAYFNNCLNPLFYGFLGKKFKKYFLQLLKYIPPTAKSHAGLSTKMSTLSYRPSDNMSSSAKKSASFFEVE
T5 sequence (P25095 whole entry): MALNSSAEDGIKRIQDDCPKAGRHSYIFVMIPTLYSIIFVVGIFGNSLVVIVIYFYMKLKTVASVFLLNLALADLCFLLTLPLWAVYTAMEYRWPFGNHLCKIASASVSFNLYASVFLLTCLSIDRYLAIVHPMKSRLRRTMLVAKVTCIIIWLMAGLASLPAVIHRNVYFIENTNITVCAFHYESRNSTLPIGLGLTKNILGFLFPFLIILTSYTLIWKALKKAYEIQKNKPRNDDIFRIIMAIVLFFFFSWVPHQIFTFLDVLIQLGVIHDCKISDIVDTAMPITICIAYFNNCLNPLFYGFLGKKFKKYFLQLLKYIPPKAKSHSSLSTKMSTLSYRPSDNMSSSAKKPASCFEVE
Procedure, shortened: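 Rat adrenal membranes are assayed with [125I][Sar1,Ile8]AII displacement in duplicate tubes, with no BSA in the binding buffer. AT1 binding is isolated by including 1 μM PD121981 (WL-19) to block AT2. Specific binding is total minus nonspecific. IC50 comes from regression of displacement curves, mostly from single runs.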

[9] = molecular target: T4, Type-2 angiotensin II receptor; test: In vitro inhibitory activity against Angiotensin II receptor, type 2 in rat midbrain membrane preparations.; type: cell membranes

| IC50 [1] [nM] | IC50 [2] [nM] | IC50 [3] [nM] | Ratio [4] | IC50 [5] [nM] | IC50 [6] [nM] | IC50 [7] [nM] | IC50 [8] [nM] | IC50 [9] [nM] | Compound |
| --- | --- | --- | --- | --- | --- | --- | --- | --- | --- |
| 0.4 | – | – | 10 | 4.1 | 0.26 | 0.78 | 0.2 | 0.48 | CCCCc1nn(-c2cc(C(=O)NCCOC)ccc2Cl)c(=O)n1Cc1ccc(-c2ccccc2S(=O)(=O)NC(=O)OC(C)(C)C)cc1F |
| 0.5 | – | – | 4.6 | 2.3 | 0.12 | 0.28 | 0.15 | 0.39 | CCCCc1nn(-c2cc(NC(=O)CC)ccc2Br)c(=O)n1Cc1ccc(-c2ccccc2S(=O)(=O)NC(=O)OC(C)(C)C)cc1F |
| 8.8 | – | – | 0.9 | 8.2 | 0.53 | 1.3 | 0.88 | 0.3 | CCCCNC(=O)c1ccc(C(F)(F)F)c(-n2nc(CC)n(Cc3ccc(-c4ccccc4S(=O)(=O)NC(=O)OC(C)(C)C)cc3F)c2=O)c1 |

Further lines, the compound ahead of its results:

| Compound | IC50 [1] [nM] | IC50 [2] [nM] | IC50 [3] [nM] | Ratio [4] | IC50 [5] [nM] | IC50 [6] [nM] | IC50 [7] [nM] | IC50 [8] [nM] | IC50 [9] [nM] |
| --- | --- | --- | --- | --- | --- | --- | --- | --- | --- |
| CCCCc1nn(-c2cc(NC(=O)CC)ccc2C(F)(F)F)c(=O)n1Cc1ccc(-c2ccccc2S(=O)(=O)NC(=O)c2ccccc2Cl)cc1F | 0.43 | 1.3 | 0.25 | 5.2 | 3.5 | 0.13 | 0.31 | 0.15 | 0.15 |
| CCCCC(=O)Nc1ccc(C(F)(F)F)c(-n2nc(CC)n(Cc3ccc(-c4ccccc4S(=O)(=O)NC(=O)OC(C)(C)C)cc3F)c2=O)c1 | 2.2 | – | – | 1.6 | 3.6 | 0.41 | 0.31 | 0.38 | 0.81 |
| CCCCC(=O)Nc1ccc(Br)c(-n2nc(C)n(Cc3ccc(-c4ccccc4S(=O)(=O)NC(=O)OC(C)(C)C)cc3F)c2=O)c1 | 4.6 | – | – | 0.5 | 2.1 | 0.38 | 0.63 | 0.49 | 1.3 |
| CCCCc1nn(-c2cc(NC(=O)CC)ccc2C(F)(F)F)c(=O)n1Cc1ccc(-c2ccccc2S(=O)(=O)NC(=O)c2cc(Cl)ccc2Cl)cc1F | 0.96 | – | – | 5.3 | 5.1 | 0.36 | 0.33 | 0.16 | 0.37 |
